# Results from different studies.
# Protocols differ between the studies behind these lines.
# Target: Lymphokine-activated killer T-cell-originated protein kinase (PBK, Homo sapiens, UniProt Q96KB5)
# One construct used (Q96KB5 1-322): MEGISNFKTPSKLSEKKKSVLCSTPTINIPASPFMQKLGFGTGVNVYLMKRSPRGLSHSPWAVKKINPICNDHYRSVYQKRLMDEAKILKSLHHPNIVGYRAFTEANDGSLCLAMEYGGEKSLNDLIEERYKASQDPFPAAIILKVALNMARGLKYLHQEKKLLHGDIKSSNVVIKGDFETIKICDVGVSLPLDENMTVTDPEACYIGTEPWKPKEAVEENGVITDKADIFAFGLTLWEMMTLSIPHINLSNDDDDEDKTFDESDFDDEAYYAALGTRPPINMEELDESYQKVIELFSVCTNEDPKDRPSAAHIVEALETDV
SMILES,assay,conditions,endpoint,value
CC(C)(O)[C@H]1CC[C@H](Nc2ccc3ncc(-c4cccc(C(F)(F)F)c4)n3n2)CC1,"enzyme activity, inhibitor",1 µM,remaining activity,87.2%
N#CCCc1ccc2c(c1)-c1[nH]c3ccc([N+](=O)[O-])cc3c1CC(=O)N2,cell-free assay,0.5 µM,remaining signal,95.4%
CC(C)(C)c1nc(-c2cccc(NS(=O)(=O)c3c(F)cccc3F)c2F)c(-c2ccnc(N)n2)s1,"enzyme activity, inhibitor, radiometric",1 µM,remaining activity,99%
Cn1c2c(c3ccccc31)C(C#N)C(C)(C)NC2=O (centres unmarked),"thermal stability, DSF",10 µM,ΔTm,-0.8 °C
CC/C(=N\NC(=O)NCc1cccc(O)c1)c1ccc(O)c(C)c1O,"enzyme activity, inhibitor",0.1 µM,inhibition,-7.3%
O=C1Nc2ccc(Cl)cc2C1=Cc1cc(Cl)c(O)c(Cl)c1,cell-free assay,0.5 µM,remaining signal,86.1%
CCN1CCC2(CC1)NC(=O)c1c(c3ccc(Cl)c(Cl)c3n1C)C2C#N (racemic),"thermal stability, DSF",10 µM,ΔTm,-0.3 °C
Cc1sc(C(=O)NC2COC2)cc1-n1cc(NC(=O)Nc2c(F)cccc2Cl)cn1,"enzyme activity, inhibitor",10 µM,remaining activity,88.5%
CC(C)(C)c1nc2c(s1)c1nc(N)ncc1c1ccc(NS(=O)(=O)c3c(F)cccc3F)c(F)c12,"enzyme activity, inhibitor, radiometric",1 µM,remaining activity,92%
Cn1c2c(Cl)c(Cl)ccc2c2cc(N)[nH]c(=O)c21,"thermal stability, DSF",10 µM,ΔTm,0.6 °C
O=C(Nc1cnn(-c2csc(C(=O)NC3COC3)c2)c1)Nc1c(F)cccc1Cl,"enzyme activity, inhibitor",5 µM,remaining activity,98.2%
